Shown are actives, neighbours in structure and some others; about 3.1% of the full set was active somewhere.
GalR3 antag: antagonists of human GalR3 | O60755 | HEK293 GalR3-CNG cAMP membrane potential fluorescence; galR3 body fused to GalR1 C-terminus | inhibition, % at 3 µM | 0.44% of 360,000 active | AID 651719;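 active = inhibition above the screen-wide average plus 3 SD, cut at about 13% in these data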;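 also: forskolin and galanin both at EC90 stimulate the cells; cAMP rise reported by CNG channel membrane potential dye signal; 0% = forskolin plus galanin with DMSO and 100% = forskolin alone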
GPR7 antagonist: antagonists of human GPR7 (neuropeptides B/W receptor 1); inhibition, % at 4.4 µM; GPR7-expressing cells, fluorescence antagonist assay; P48145; 1.1% of 290,000 active; in the data active = inhibition above about 16%, passing the limit was not always enough;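 also: cells stimulated with the agonist NPW; 0% = agonist with vehicle and 100% = vehicle without agonist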
OX1R antag-1: antagonists of human orexin 1 receptor; inhibition, % at 5 µM; 0.43% of 330,000 active; CHO/OX1R cells, Fluo-8 calcium fluorescence, orexin A;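 active = inhibition above its plate's threshold, mean inhibition of all tested compounds on the plate plus 3 SD, cut at about 37% in these data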;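 also: 0% = orexin A challenge wells and 100% = SB-334867-A antagonist wells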
Target sequence (O43613 whole entry, looked up): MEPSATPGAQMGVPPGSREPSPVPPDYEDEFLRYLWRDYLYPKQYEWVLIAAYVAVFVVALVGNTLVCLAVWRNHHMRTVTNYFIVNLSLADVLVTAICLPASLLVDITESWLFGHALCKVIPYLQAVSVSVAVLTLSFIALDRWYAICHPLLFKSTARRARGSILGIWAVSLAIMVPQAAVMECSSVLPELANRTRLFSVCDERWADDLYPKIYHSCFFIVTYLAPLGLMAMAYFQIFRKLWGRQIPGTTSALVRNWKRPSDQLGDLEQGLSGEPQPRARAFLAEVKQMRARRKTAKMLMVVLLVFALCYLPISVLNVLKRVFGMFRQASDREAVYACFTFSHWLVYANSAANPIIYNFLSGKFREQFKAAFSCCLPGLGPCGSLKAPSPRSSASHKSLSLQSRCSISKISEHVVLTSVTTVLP
CHO parental Ca: signal in parental CHO cells, OX1R antagonist counter-screen; parental CHO-K1, ATP-induced calcium, Fluo-8 fluorescence; inhibition, % at 5.6 µM; 0.63% of 330,000 active;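 active = inhibition above that plate's mean sample inhibition plus 3 SD, cut at about 26% in these data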;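 also: 0% = ATP-challenged DMSO wells and 100% = DMSO wells without ATP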
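Assay system: untransfected parental CHO cell line. Also added: ATP agonist challenge. Dosing: one dose, 5.6 µM nominal. Measured by: Fluo-8 fluorescence. Read-out: % inhibition. Benchmarks: ATP wells versus no-ATP DMSO wells. Repeats: no replicates.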
OX1R antag-2: OX1R (human) antagonism; inhibition, % at 6.6 µM; OX1R-expressing cells, FRET antagonist read-out; 1.8% of 330,000 active; AID 485270; O43613; in the data active = inhibition mostly above about 38%, no sharp cut-off; inactive = mostly below about 40%;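 also: 0% = agonist challenge alone and 100% = reference antagonist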
GalR3 conf: confirmation of human galanin receptor 3 antagonists; 59% of 1,600 active; AID 652245; shares compounds with GalR3 antag; inhibition, % at 3 µM; HEK293 GalR3 CNG cAMP biosensor, membrane potential fluorescence; galR3 fused to GalR1 carboxy tail; challenged with forskolin and galanin at EC90;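 active = inhibition above the primary screen's cutoff, the mean inhibition of all screened compounds plus 3 SD, cut at about 13% in these data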;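 also: 0% = forskolin plus galanin and 100% = forskolin alone with DMSO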
CNG parental: acts as nonspecific agonist in parental HEK-CNG cells; HEK293-CNG parental cells, cAMP membrane potential fluorescence; normalised: DMSO wells 0%, forskolin wells 100%; activation, % at 3 µM; shares compounds with GalR3 antag; AID 652268; 10% of 1,600 active; in the data active = activation above about 1.3%
* marks the source's active call; other numbers are inactive results.

Cc1cc(N2CCNC[C@@H]2C)ccc1N1CCN(Cc2ccccc2)[C@H](C)C1 was read as GalR3 antag -6.7.
COc1cc2c(c(OC)c1OC)C1(CCCCC1)CC2NCC=C(C)C (centres undefined) was read as GalR3 antag -8.4.
Screening CNC[C@H]1Oc2ccc(NC(=O)Nc3ccc4c(c3)OCO4)cc2C(=O)N([C@H](C)CO)C[C@@H]1C returned GalR3 antag 14.8*, OX1R antag-1 -11.0, CHO parental Ca -2.7, OX1R antag-2 12.2, GalR3 conf 7.5 and CNG parental -0.1.
`O=C(COC(=O)C1CC1)Nc1ccc(Cl)cn1` gave GalR3 antag -5.5, OX1R antag-1 -12.7, CHO parental Ca -2.2 and OX1R antag-2 10.4.
`Cc1ncoc1C(=O)NC1CCCc2c1cnn2-c1ccc(C(C)(C)C)cc1` (centres undefined) gave GalR3 antag 101.6*, GPR7 antagonist 18.8, GalR3 conf 110.8* and CNG parental 0.0.
`CCOc1ccc(S(=O)(=O)NCc2ccncc2)cc1` gave GalR3 antag 90.9*, GPR7 antagonist 20.8*, OX1R antag-1 -1.4, CHO parental Ca 3.5, OX1R antag-2 24.9, GalR3 conf 107.8* and CNG parental -0.3.
COCCOc1ccc(C(F)(F)F)cc1NC(=O)COC(=O)C1=COCCO1 was read as GalR3 antag -1.5, OX1R antag-1 -8.8, CHO parental Ca -13.1 and OX1R antag-2 8.3.
For COc1cc(/C=N/S(=O)(=O)c2ccccc2)cc(OC)c1O the results were GalR3 antag 14.5*, GPR7 antagonist -12.8, OX1R antag-1 -5.3, CHO parental Ca 2.7, OX1R antag-2 7.5, GalR3 conf -1.1 and CNG parental 0.3.
Screening CC(C)Oc1cccc(C(=O)C2CCCN(Cc3cnc(N4CCOCC4)s3)C2)c1 (centres undefined) returned GalR3 antag 40.0*, GPR7 antagonist 1.8, OX1R antag-1 -47.0, CHO parental Ca -21.5, OX1R antag-2 5.6, GalR3 conf 29.8* and CNG parental -0.2.
Cc1ccc(S(=O)(=O)N2CCN(CCO)CC2)cc1-c1nnc2c3ccccc3c(C)nn12 was read as GalR3 antag 30.3*, GPR7 antagonist -4.5, OX1R antag-1 -25.2, CHO parental Ca -3.5, OX1R antag-2 6.2, GalR3 conf 43.1* and CNG parental 2.9*.
Screening COc1ccc(N(CC(=O)N/N=C/c2ccc(OC)c(OC)c2)S(=O)(=O)c2ccccc2)cc1 returned GalR3 antag 14.1*, GPR7 antagonist -5.8, OX1R antag-1 -14.7, CHO parental Ca -13.3, OX1R antag-2 4.0, GalR3 conf 33.8* and CNG parental -0.1.
CSCCC(NS(=O)(=O)c1ccc(Cl)cc1)C(=O)N1CCN(c2ccccc2)CC1 (centres undefined) was read as GalR3 antag -0.4.
O=C(NN=C(c1ccccc1)c1ccccn1)c1ccccc1 was read as GalR3 antag 12.7*, OX1R antag-1 1.4, CHO parental Ca -1.2, OX1R antag-2 30.0, GalR3 conf 39.4* and CNG parental 0.5.
Screening OCCNCCOc1ccccc1F returned GalR3 antag 12.8*, GPR7 antagonist 2.8, OX1R antag-1 -11.9, CHO parental Ca -7.2, OX1R antag-2 24.1, GalR3 conf 0.0 and CNG parental 0.4.
Screening CC(Sc1nc(N)c2c3c(sc2n1)CSC(C)(C)C3)C(=O)Nc1ccccc1 (centres undefined) returned GalR3 antag 53.9*, GPR7 antagonist -3.9, OX1R antag-1 -14.5, CHO parental Ca -20.6, OX1R antag-2 11.5, GalR3 conf 45.0* and CNG parental 0.1.
COc1ccc(/C=C/C(=O)O)cc1S(=O)(=O)N1CCc2ccccc2C1 was read as GPR7 antagonist -7.2, OX1R antag-1 -9.6, CHO parental Ca -10.2, OX1R antag-2 11.8, GalR3 conf 5.3 and CNG parental 0.0.
`COC(=O)[C@]1(C)CCC[C@@]2(C)C3CC[C@@]4(C)C[C@]3(CCC21)CC(=O)N4` (some centres undefined) gave GalR3 antag -5.4, OX1R antag-1 -3.5, CHO parental Ca -9.0 and OX1R antag-2 -5.2.
Cc1ccc(Oc2ccc(OCC(=O)Nc3ccncc3)cc2)cc1 was read as GalR3 antag 104.5*, OX1R antag-1 49.8*, CHO parental Ca 58.3*, OX1R antag-2 13.7, GalR3 conf 109.3* and CNG parental -0.8.
O=C1CCCC2=C1Sc1ccccc1N2 was read as GalR3 antag -2.9, GPR7 antagonist -7.2, OX1R antag-1 -1.3, CHO parental Ca -3.6 and OX1R antag-2 6.6.
`COc1ccc(CCNC(=O)c2cc3c(=O)n4ccccc4nc3n(CCN3CCOCC3)c2=N)cc1` gave GalR3 antag 0.6, GPR7 antagonist 9.7, OX1R antag-1 -4.3, CHO parental Ca -1.0 and OX1R antag-2 31.0.
CN1C(=O)C(c2cn(C)c3ccccc23)(c2cn(C)c3ccccc23)c2cc(Br)ccc21 was read as GalR3 antag -6.9.
`CCOC(=O)c1cc(-c2ccc(C#N)cc2)nc2c1c(C)nn2CCC#N` gave GalR3 antag 21.7*, GPR7 antagonist 4.9, OX1R antag-1 -9.8, CHO parental Ca -6.0, OX1R antag-2 6.3, GalR3 conf 1.9 and CNG parental 1.7*.
`COc1ccc(C2C3CCCCC3(O)CCN2C(=O)c2cccs2)cc1` (centres undefined) gave GalR3 antag -1.5, GPR7 antagonist -3.8, OX1R antag-1 -14.0, CHO parental Ca -10.9 and OX1R antag-2 5.2.
Cc1ccc(NC(=O)OCc2ccccc2S(C)=O)cc1 (centres undefined) was read as GalR3 antag 14.6*, GPR7 antagonist 0.0, OX1R antag-1 -23.9, CHO parental Ca -5.1, OX1R antag-2 15.9, GalR3 conf 28.9* and CNG parental -0.3.
CCOC(=O)c1c(C)[nH]c(C(=O)COC(=O)COc2ccccc2C=O)c1C was read as GalR3 antag 13.8*, GPR7 antagonist 3.3, OX1R antag-1 4.7, CHO parental Ca -4.1, OX1R antag-2 13.8, GalR3 conf -0.3 and CNG parental 0.1.
For COc1ccc(OC)c2sc(N3CCN(c4ccccc4)CC3)nc12 the results were GalR3 antag 15.2*, GPR7 antagonist -13.8, OX1R antag-1 -29.5, CHO parental Ca -16.1, OX1R antag-2 6.1, GalR3 conf 11.4 and CNG parental -0.6.

Screening results (PubChem)
